Compound activity deposited in PubChem BioAssay by several laboratories.
The list is not random: actives were taken first. Their share in the collection is about 2.2%.
CXCR6 block – CXCR6 (human) receptor inhibition | O00574 | CHO-K1 PathHunter CXCR6 beta-arrestin, luminescence | inhibition, % at 20 µM | actives 0.36% (n = 360,000) | AID 602244; in the data active means inhibition above about 34%, passing the limit was not always enough;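 further: antagonist mode with CXCL16 agonist at 10 nM final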
Target sequence (O00574 whole entry, looked up): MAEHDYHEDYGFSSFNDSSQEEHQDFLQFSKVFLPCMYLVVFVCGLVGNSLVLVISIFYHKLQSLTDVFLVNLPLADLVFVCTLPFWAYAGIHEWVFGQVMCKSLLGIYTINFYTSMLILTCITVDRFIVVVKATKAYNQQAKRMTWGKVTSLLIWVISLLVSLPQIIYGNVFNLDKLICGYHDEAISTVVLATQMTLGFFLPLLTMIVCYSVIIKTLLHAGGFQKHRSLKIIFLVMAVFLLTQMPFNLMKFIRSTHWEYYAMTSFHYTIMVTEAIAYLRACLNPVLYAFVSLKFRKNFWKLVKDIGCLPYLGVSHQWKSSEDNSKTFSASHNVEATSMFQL
CCR6 antagonist – CCR6 (human) receptor antagonism; actives 0.49% (n = 340,000); P51684; AID 493098; inhibition, % at 20 µM; CHO-K1 CCR6 PathHunter beta-arrestin, luminescence, CCL20-stimulated;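 active means compounds whose inhibition of the agonist-driven luminescence signal at 20 µM reaches about 50%, limit read from the data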;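 further: cells stimulated with CCL20 at 14 nM final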
HTR2A ag – mouse HTR2A agonism via beta-arrestin recruitment; AID 624169; activation, % at 7.6 µM; actives 0.66% (n = 360,000); CHO-K1 mHTR2A beta-arrestin complementation, luminescence; percent of 30 µM serotonin response;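 active means activation above a run cutoff, the mean activation of all tested compounds plus 3 SD, cut at about 14% in these data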
APJ antag – antagonists of human APJ apelin receptor | P35414 | CHO-K1 APJ beta-arrestin complementation, luminescence | inhibition, % at 20 µM | actives 0.32% (n = 330,000);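 active means inhibition above about 40% at 20 µM, limit read from the data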;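 further: cells challenged with 10 nM apelin-13 agonist together with compound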
APJ agonist – activates the human apelin receptor APJ | P35414 | CHO-K1 APJ PathHunter beta-arrestin, luminescence; 0% DMSO wells, 100% apelin | activation, % at 20 µM | actives 0.11% (n = 330,000) | AID 2520;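 active means activation more than six SD over the plate average, tested at 20 µM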
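Test system: CHO-K1 APJ beta-arrestin complementation cell line | Compound: Single test compound dose, 20 µM final, 1% DMSO | Incubation: Compound 90 min 25 °C, reagent 1 h | Measured by: beta-gal luminescence | Read-out basis: APJ–arrestin association signal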
EBI2 block – antagonists of human EBI2 receptor. P32249. EBI2 beta-arrestin recruitment, luminescence, 7a,25-OHC stimulated. inhibition, % at 5 µM. actives 0.81% (n = 360,000). AID 651636; in the data active means inhibition above about 38%;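 further: enzyme fragment complementation signal reports receptor beta-arrestin coupling in cells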
OPRM1 ag – activates human mu opioid receptor in HTR2A counterscreen; activation, % at 9.3 µM; shares compounds with HTR2A ag; U2OS OPRM1 beta-arrestin PathHunter, luminescence; DMSO 0%, DAMGO 9.3 µM 100%; actives 5.3% (n = 2,300);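 active means mean activation above the mean of DMSO-only wells plus 3 SD, cut at about 0.5% in these data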
Target sequence (P35372 whole entry, looked up): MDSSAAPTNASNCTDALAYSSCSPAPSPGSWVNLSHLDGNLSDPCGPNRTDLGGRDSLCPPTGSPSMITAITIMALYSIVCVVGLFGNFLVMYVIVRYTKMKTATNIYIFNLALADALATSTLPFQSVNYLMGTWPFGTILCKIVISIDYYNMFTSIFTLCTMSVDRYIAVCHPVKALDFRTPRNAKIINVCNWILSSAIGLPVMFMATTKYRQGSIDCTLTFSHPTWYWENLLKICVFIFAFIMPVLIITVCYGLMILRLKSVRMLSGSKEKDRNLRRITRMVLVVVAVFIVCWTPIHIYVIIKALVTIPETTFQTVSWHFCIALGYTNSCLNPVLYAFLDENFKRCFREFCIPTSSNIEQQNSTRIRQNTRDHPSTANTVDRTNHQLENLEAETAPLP
HTR2A ag conf – mouse HTR2A agonism confirmed. shares compounds with HTR2A ag. CHO-K1 PathHunter beta-arrestin recruitment, luminescence; DMSO 0%, 30 µM serotonin 100%. activation, % at 7.6 µM. actives 19% (n = 2,300). AID 624381;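 active means mean activation across triplicates above the hit threshold derived in the original primary screen, cut at about 15% in these data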
Of the large screens only hits and unclear results are named; the others gave an inactive call (follow-up assays come after a bar, where shown).

CCCCn1nnnc1C(c1ccnc2ccccc12)N1CCN(C/C=C/c2ccccc2)CC1 (stereo not given)	none (no result: CCR6 antagonist, APJ antag, APJ agonist)
O=C(Nc1ccc2snnc2c1)N1CCSCC1	HTR2A ag 17 | OPRM1 ag inactive | HTR2A ag conf inactive
Cn1c(-c2ccccc2)c(Sc2ccccc2)c2cc(-c3ccc4[nH]ccc4c3)ccc21	none (no result: CCR6 antagonist, APJ antag, APJ agonist)
COc1ccc(NC(=O)c2cc(C3CCCCN3C(=O)CCCc3ccccc3)on2)c(C)c1 (stereo not given)	none (no result: CCR6 antagonist, APJ antag, APJ agonist)
COC(=O)[C@]12CCCCC=C1N(Cc1cccc3ccccc13)C(=O)[C@H](CC(=O)NCCCN1CCCC1=O)C2	none (no result: CCR6 antagonist, APJ antag, APJ agonist)
Nc1nnc(-c2ccccc2[N+](=O)[O-])o1	HTR2A ag 25.6 | OPRM1 ag inactive | HTR2A ag conf inactive
Cc1ccccc1N1CC(C(=O)N2CCc3ccccc32)CC1=O (stereo not given)	HTR2A ag 17 | OPRM1 ag inactive | HTR2A ag conf inactive
CC(/C=N/n1c(-c2ccccc2)n[nH]c1=S)=C\c1ccco1	HTR2A ag 22 | OPRM1 ag inactive | HTR2A ag conf inactive
CCOC(=O)CC(=O)CSCC(=O)Nc1ccc(C)cc1	HTR2A ag 15.6 | OPRM1 ag inactive | HTR2A ag conf inactive
COC(=O)CC(NS(=O)(=O)c1cccs1)c1ccccc1Cl (stereo not given)	HTR2A ag 18.6 | OPRM1 ag inactive | HTR2A ag conf inactive
CCCc1nc2ccc(Cl)cn2c1Cc1ccsc1	none (no result: CCR6 antagonist, APJ antag, APJ agonist)
COc1ccc(-c2sc3ccccc3c2-c2ccc(OC)cc2F)cc1	none (no result: CCR6 antagonist, APJ antag, APJ agonist)
C[C@]12c3[nH]c4ccc(Cl)cc4c3CCN1C(=O)[C@@H](CC(=O)NCc1ccco1)C[C@@H]2C(=O)N1CCCCC1	none (no result: APJ antag, APJ agonist)
Cc1ccc(S(=O)(=O)N2CCC(=O)N([C@H](COCc3ccc(Cl)c(Cl)c3)Cc3ccccc3)CC2)cc1	none (no result: CCR6 antagonist, APJ antag, APJ agonist)
CCOc1ccccc1Nc1cc2n(c(=O)n1)CCc1cc(OC)c(OC)cc1-2	none
CCCc1cc(=O)oc2cc(OCC(=O)N3CC[C@@]4(O)CCCC[C@H]4C3)ccc12	none (no result: CCR6 antagonist, APJ antag, APJ agonist)
COc1ccc(N(C)S(=O)(=O)c2cccc(C(=O)OCC(=O)Nc3cc(C)ccc3OC)c2)cc1	none (no result: CCR6 antagonist, APJ antag, APJ agonist)
COc1ccc(CN2C(=O)C(CC(=O)NC3CCCC3)CC(C(=O)N(C)C)=C2C)cc1 (stereo not given)	HTR2A ag 30.0 (no result: CCR6 antagonist, APJ antag, APJ agonist) | OPRM1 ag inactive | HTR2A ag conf inactive
O=c1[nH]c2cc(C(F)(F)F)ccc2n1-c1cc(C(F)(F)F)ccc1O	HTR2A ag 15 | OPRM1 ag 0.6 | HTR2A ag conf inactive
CCOC(=O)[C@]12CCCC=C1N(Cc1cccc3ccccc13)C(=O)[C@H](CC(=O)N1CCCCC1)C2	none (no result: CCR6 antagonist, APJ antag, APJ agonist)
COc1ccc(NS(=O)(=O)c2ccc(C)c(C(=O)NCC(c3ccco3)N(C)C)c2)cc1 (stereo not given)	HTR2A ag 15.6 | OPRM1 ag inactive | HTR2A ag conf inactive
CN1CCCN(C(=O)CSc2ccccc2)CC1	none
CCc1ccccc1NC(=O)c1ccccc1N1C(=O)C2C3C=CC(C3)C2C1=O (stereo not given)	HTR2A ag 16.3 | OPRM1 ag inactive | HTR2A ag conf inactive
CCOC(=O)C1CCN(C(=O)COC(=O)COc2ccc(Cl)cc2)CC1	none
COc1ccc2c3n(nc2c1)CCN=C3c1ccc(Cl)cc1	HTR2A ag 16.5 | OPRM1 ag inactive | HTR2A ag conf inactive
CCOC(=O)C1(CC2CC2)CCN(Cc2cc(Cl)c(O)c(OC)c2)CC1	HTR2A ag 19.6 | OPRM1 ag inactive | HTR2A ag conf inactive
CC(/C=N/n1c(-c2ccc(C)cc2)n[nH]c1=S)=C\c1ccco1	none
Cc1ccc(S(=O)(=O)N2C[C@H]3C(=O)C[C@@H](c4ccccc4)N(S(C)(=O)=O)[C@H]3C[C@H]2c2ccccc2)cc1	none (no result: CCR6 antagonist, APJ antag, APJ agonist)
Cc1csc(=O)n1CC(=O)OCc1nnc(-c2ccc(Cl)cc2)o1	none
Nc1c(C(=O)Nc2ccc3c(c2)OCCO3)nnn1Cc1ccccc1Cl	HTR2A ag 18.5 | OPRM1 ag inactive | HTR2A ag conf inactive
Cc1ccc(CN2CCNC(=O)C2CC(=O)O)o1 (stereo not given)	HTR2A ag 21 | OPRM1 ag inactive | HTR2A ag conf inactive
Cc1ccc(S(=O)(=O)NCCCCCCNS(=O)(=O)c2ccc(C)cc2)cc1	none (no result: CCR6 antagonist, APJ antag, APJ agonist)
COc1ccc(N2CCN(S(=O)(=O)CCNC(=O)/C=C/c3ccc4c(c3)OCO4)CC2)cc1	none
COc1cccc(CN(C)C(=O)c2ccc(S(=O)(=O)Nc3cccc(C)c3C)cc2)c1OC	none (no result: CCR6 antagonist, APJ antag, APJ agonist)
CCOC(=O)[C@]12CCCC=C1N(Cc1ccc3c(c1)OCO3)C(=O)[C@H](CC(=O)N1CCCCC1)C2	none (no result: CCR6 antagonist, APJ antag, APJ agonist)
N#CC(C(=S)Nc1ccccc1)c1nc2ccccc2[nH]1 (stereo not given)	none
COc1ccc(COC(=O)C2=C(C)NC(=O)NC2c2cccc(Br)c2)cc1 (stereo not given)	HTR2A ag 15.7 | OPRM1 ag inactive | HTR2A ag conf 15.6
CCOc1ccc(N2CC(C(=O)NCCc3c[nH]c4ccc(OC)cc34)CC2=O)cc1 (stereo not given)	HTR2A ag 17.6 | OPRM1 ag inactive | HTR2A ag conf inactive
O[C@@H](c1cc(C(F)(F)F)nc2c(C(F)(F)F)cccc12)[C@H]1CCCCN1	HTR2A ag 25.7 | OPRM1 ag 0.9 | HTR2A ag conf inactive
CC[C@]1(C(=O)OC)[C@H]2C(=O)N(Cc3ccccc3)C(=O)[C@H]2[C@H]2CN(C)C(=NCc3ccccc3)N21	HTR2A ag 21.3 (no result: APJ antag, APJ agonist) | OPRM1 ag inactive | HTR2A ag conf inactive
O=C(CCN1CCN(c2ccccc2)CC1)N/N=C/c1ccc(O)c(O)c1O	HTR2A ag 15.0 (no result: APJ antag, APJ agonist) | OPRM1 ag inactive | HTR2A ag conf 51.2
O=C(CN1C(=O)/C(=C/c2ccc(Cl)cc2)SC1=S)NC1C=CS(=O)(=O)C1 (stereo not given)	HTR2A ag 15.3 | OPRM1 ag inactive | HTR2A ag conf inactive
Cc1nc2sc(C(c3ccco3)N3CC(C)OC(C)C3)c(O)n2n1 (stereo not given)	HTR2A ag 23.4 | OPRM1 ag inactive | HTR2A ag conf inactive
Cc1[nH]c2ccc(-c3nnc(SCC(=O)c4ccc(F)cc4)o3)cc2c1C	none
O=C(OCC(=O)N(CCc1ccccc1)Cc1ccccc1)c1ccc(F)c(S(=O)(=O)N2CCOCC2)c1	none (no result: APJ antag, APJ agonist)
COC(=O)CCCC1=CC2=C(c3ccccc3)C(=O)C(C)(OC(=O)C3CCCC3)C(=O)C2=CN1CCc1ccccn1 (stereo not given)	HTR2A ag 14.8 | OPRM1 ag inactive | HTR2A ag conf inactive
